Experimental data taken from ChEMBL document CHEMBL2093137, “WHO-TDR NTD Screening”.
Converted amounts (≈) assume the structure as drawn.

Tests used:
[1] = test system: Schistosoma mansoni; test: WHO-TDR: Schistosomiasis; format: functional; parameters: concentration or dose not given beside the values
How it was run: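 Activity appears as percent inhibition and as IC50. The underlying screen tested a diverse library of 10,000 compounds, supplied by Life Chemicals, on whole larval and/or adult worms of the Puerto Rican strain of Schistosoma mansoni.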

[2] = test system: Plasmodium falciparum K1; test: WHO-TDR: Malaria; format: functional, organism-based, Homo sapiens; settings: Erythrocyte
How it was run: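 Previously published standard procedures, including a reference drug as positive control, were used to screen whole Plasmodium falciparum K1 parasites inside human red blood cells. IC50 is the measure of antiplasmodial potency. The compounds were a 10,000-member diverse Life Chemicals library.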

[3] = test system: Onchocerca lienalis; test: WHO-TDR: Onchocerciasis; format: functional; parameters: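 at 12.5 µM on microfilariae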
How it was run: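 Following previously published standard procedures, with reference drugs as positive controls, a diverse Life Chemicals library was tested on whole Onchocerca ochengi or Onchocerca lienalis microfilariae. The library held 10,000 compounds filtered for drug-likeness and reactive groups. Activity is recorded both as percent inhibition and as IC50.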

[4] = WHO-TDR: Cytotoxicity; format: toxicity, cell-based; settings: human, MRC5 cells
[5] = test system: Trypanosoma brucei brucei; test: WHO-TDR: Human African Trypanosomiasis (HAT); format: functional, organism-based; settings: Squib-427
How it was run: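 In this whole-organism screen, the target was the bloodstream form of Trypanosoma brucei, strain Squib 427. A diverse set of 10,000 compounds from Life Chemicals, previously filtered for drug-likeness and reactive groups, was assayed by standard published procedures using reference drugs as positive controls. Each value is an IC50 for antiparasitic potency.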

[6] = test system: Trypanosoma cruzi; test: WHO-TDR: Chagas disease; format: functional, organism-based, Homo sapiens; settings: MRC5
How it was run: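 Each IC50 reflects antiparasitic potency against intracellular amastigotes of Trypanosoma cruzi Tulahuen CL2 beta-galactosidase strain. These were cultured in MRC-5SV2 human lung fibroblasts and exposed to a 10,000-compound diverse Life Chemicals library screened according to published standard procedures with a reference drug as positive control.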

[7] = test system: Leishmania infantum; test: WHO-TDR: Leishmaniasis; format: functional, organism-based, Mus musculus; settings: Macrophage
How it was run: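 Intracellular amastigotes of Leishmania infantum MHOM/MA(BE)/67, hosted in murine peritoneal macrophages, were exposed to compounds from a 10,000-member diverse library supplied by Life Chemicals. The library had been filtered for drug-likeness and reactive groups. The reported IC50 expresses antiparasitic potency.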

Compound	% Inhibition [1] [%]	IC50 [2] [µg/mL]	% Inhibition [3] [%]	IC50 [4] [µg/mL]	IC50 [5] [µg/mL]	IC50 [6] [µg/mL]	IC50 [7] [µg/mL]
Cc1cc(NC(=O)CSc2ccc3nnc(-c4cccs4)n3n2)no1	0	0.155 (≈ 0.416 µM)	6.7	> 11.2	> 11.2	4.97 (≈ 13.4 µM)	4.29 (≈ 11.5 µM)
O=C(CSc1ccc2nnc(-c3ccccn3)n2n1)NCC1CCCO1 (stereo not given)	0	3.16 (≈ 8.53 µM)	0	> 11.1	3.3 (≈ 8.9 µM)	5.24 (≈ 14.1 µM)	0.392 (≈ 1.06 µM)
CCOC(=O)CNC(=O)CSc1nnc(NC(=O)c2ccccc2Cl)s1	0	0.848 (≈ 2.04 µM)	13.3	3.81 (≈ 9.19 µM)	0.237 (≈ 0.572 µM)	4.41 (≈ 10.6 µM)	4.16 (≈ 10 µM)
O=C(Cc1ccccc1)Nc1nnc(SCC(=O)NC2CCCC2)s1	0	0.609 (≈ 1.62 µM)	6.7	3.82 (≈ 10.1 µM)	0.382 (≈ 1.01 µM)	4.16 (≈ 11.1 µM)	3.96 (≈ 10.5 µM)
Fc1ccccc1CSc1ccc(-c2ccccn2)nn1	8.3	> 8.92	97	> 8.92	> 8.92	> 8.92	> 8.92
CN(C(=O)CN1CC(=O)Oc2ccccc21)c1ccc(O)cc1	0	2.22 (≈ 7.11 µM)	20	2.96 (≈ 9.49 µM)	2.66 (≈ 8.52 µM)	0.548 (≈ 1.75 µM)	3.03 (≈ 9.71 µM)
CCOc1ccc(C(=O)Nc2nc3c(Cl)ccc(Cl)c3s2)cc1	100	> 11	33.34	> 11	> 11	> 11	> 11
Cc1c(Cl)ccc2sc(NC(=O)c3ccc(N(C)C)cc3)nc12	0	> 10.4	50	> 10.4	> 10.4	> 10.4	> 10.4
C#CCn1/c(=N/C(=O)CN2C(=O)c3ccccc3C2=O)sc2c3ccccc3ccc21	0	> 11.4	13.3	> 11.4	> 11.4	> 11.4	0.413 (≈ 0.971 µM)
CCOC(=O)Cn1/c(=N/C(=O)c2ccc(N3C(=O)CCC3=O)cc2)sc2c(C)cc(C)cc21	0	9.4 (≈ 20.2 µM)	13.3	> 9.4	> 9.4	> 9.4	0.304 (≈ 0.654 µM)
O=C(CCS(=O)(=O)c1ccccc1)Nc1nc(-c2cccc3ccccc23)cs1	0	0.126 (≈ 0.297 µM)	6.7	1.67 (≈ 3.96 µM)	3.87 (≈ 9.15 µM)	0.657 (≈ 1.55 µM)	4.06 (≈ 9.62 µM)
CN(CC1CCCO1)S(=O)(=O)c1ccc(C(=O)Nc2nc3c(s2)CSc2ccccc2-3)cc1 (stereo not given)	41.7	> 9.73	13.3	3 (≈ 5.99 µM)	0.487 (≈ 0.971 µM)	0.521 (≈ 1.04 µM)	4.87 (≈ 9.71 µM)
CC(C)c1ccc2nc(NC(=O)c3ccc(C#N)cc3)sc2c1	0	> 7	0	> 7	0.312 (≈ 0.971 µM)	> 7	> 7
CN(CC1CCCO1)S(=O)(=O)c1ccc(C(=O)Nc2nc3cc4c(cc3s2)OCCO4)cc1 (stereo not given)	100	4.26 (≈ 8.71 µM)	20	> 9.82	3.69 (≈ 7.54 µM)	5.16 (≈ 10.5 µM)	> 9.82
O=C(CSc1ccc2nnc(-c3ccncc3)n2n1)c1ccc(Cl)cc1	0	1.82 (≈ 4.75 µM)	0	4.28 (≈ 11.2 µM)	0.35 (≈ 0.917 µM)	0.425 (≈ 1.11 µM)	4.72 (≈ 12.4 µM)
O=C(Nc1nnc(SCc2ccccc2Cl)s1)C1CCCCC1	0	1.45 (≈ 3.95 µM)	0	> 11	0.356 (≈ 0.967 µM)	4.94 (≈ 13.4 µM)	5.1 (≈ 13.9 µM)
COc1ccc(C(=O)Nc2nnc(SCC(=O)NCc3ccccc3Cl)s2)c(OC)c1	100	3.64 (≈ 7.61 µM)	0	> 14.4	4.66 (≈ 9.73 µM)	> 14.4	> 14.4
COC(=O)c1ccc(NC(=O)CSc2nnc(NC(=O)c3cc(Cl)ccc3OC)s2)cc1	16.7	0.324 (≈ 0.657 µM)	0	4.1 (≈ 8.31 µM)	0.435 (≈ 0.882 µM)	4.49 (≈ 9.11 µM)	4.24 (≈ 8.61 µM)

Compound	% Inhibition [1] [%]	IC50 [2] [µg/mL]	% Inhibition [3] [%]	IC50 [4] [µg/mL]	IC50 [5] [µg/mL]	IC50 [6] [µg/mL]	IC50 [7] [µg/mL]
Cc1onc(-c2ccccc2Cl)c1C(=O)Nc1nnc(SCC(=O)Nc2ccc3c(c2)OCO3)s1	0	1.16 (≈ 2.2 µM)	13.3	2.1 (≈ 3.96 µM)	0.483 (≈ 0.911 µM)	3.2 (≈ 6.05 µM)	0.791 (≈ 1.49 µM)
O=C(CSc1nnc(NC(=O)c2ccccc2C(F)(F)F)s1)Nc1ccc2c(c1)OCO2	0	0.653 (≈ 1.35 µM)	0	3.97 (≈ 8.23 µM)	0.45 (≈ 0.933 µM)	4.76 (≈ 9.86 µM)	4.55 (≈ 9.44 µM)
O=C(CSc1nnc(NC(=O)c2cccs2)s1)NCc1ccccc1Cl	16.7	1.2 (≈ 2.82 µM)	13.3	4.21 (≈ 9.91 µM)	0.383 (≈ 0.902 µM)	4.32 (≈ 10.2 µM)	5.12 (≈ 12 µM)
O=C(CSc1nnc(NC(=O)c2cc(Cl)ccc2Cl)s1)Nc1ccc2c(c1)OCO2	0	8.18 (≈ 16.9 µM)	13.3	1.94 (≈ 4.02 µM)	4.25 (≈ 8.8 µM)	0.409 (≈ 0.847 µM)	4.25 (≈ 8.8 µM)
COc1ccc(CCNC(=O)CSc2nnc(NC(=O)c3cc(Cl)ccc3Cl)s2)cc1OC	8.3	0.398 (≈ 0.755 µM)	13.3	0.526 (≈ 0.997 µM)	0.352 (≈ 0.668 µM)	0.239 (≈ 0.452 µM)	4.54 (≈ 8.61 µM)
Cc1csc(NC(=O)CSc2nnc(NC(=O)c3ccco3)s2)n1	0	1.14 (≈ 3 µM)	0	5.73 (≈ 15 µM)	4.74 (≈ 12.4 µM)	5.1 (≈ 13.4 µM)	4.74 (≈ 12.4 µM)
O=C(CSc1nnc(NC(=O)COc2ccc(Cl)cc2)s1)NCc1ccc2c(c1)OCO2	0	1.72 (≈ 3.48 µM)	13.3	3.34 (≈ 6.77 µM)	4.51 (≈ 9.14 µM)	0.433 (≈ 0.879 µM)	0.451 (≈ 0.914 µM)
O=C(CSc1nnc(NC(=O)COc2ccc(Cl)cc2)s1)NCc1ccco1	0	1.44 (≈ 3.28 µM)	6.7	0.462 (≈ 1.05 µM)	0.428 (≈ 0.975 µM)	0.408 (≈ 0.93 µM)	0.467 (≈ 1.06 µM)
O=C(CSc1nnc(NC(=O)COc2ccc(Cl)cc2)s1)NCC1CCCO1 (stereo not given)	0	3.42 (≈ 7.71 µM)	13.3	3.54 (≈ 7.99 µM)	2 (≈ 4.52 µM)	0.416 (≈ 0.939 µM)	0.466 (≈ 1.05 µM)
CN(C)S(=O)(=O)c1ccc(C(=O)Nc2nnc(SCC(=O)NCc3ccco3)s2)cc1	0	2.42 (≈ 5.03 µM)	6.7	3.06 (≈ 6.36 µM)	5.04 (≈ 10.5 µM)	0.933 (≈ 1.94 µM)	5.04 (≈ 10.5 µM)
CC(C)(C)C(=O)Nc1nnc(SCC(=O)Nc2ccc(Cl)c(Cl)c2)s1	0	1.13 (≈ 2.69 µM)	0	2.84 (≈ 6.78 µM)	0.456 (≈ 1.09 µM)	4.66 (≈ 11.1 µM)	4.51 (≈ 10.7 µM)
COc1ccc(Cl)cc1NC(=O)CSc1nnc(NC(=O)Cc2ccc(F)cc2)s1	100	> 8.44	0	> 8.44	> 8.44	> 8.44	2.73 (≈ 5.85 µM)
Cn1cc(S(=O)(=O)N2CCN(C(c3ccccc3)c3ccccc3)CC2)c(=O)n(C)c1=O	0	> 11.5	0	> 11.5	2.16 (≈ 4.75 µM)	0.34 (≈ 0.749 µM)	3.65 (≈ 8.02 µM)
O=C(Nc1ccc2c(c1)OCCO2)c1oc2ccccc2c1NC(=O)C1c2ccccc2Oc2ccccc21	100	5.04 (≈ 9.72 µM)	0	> 15.6	> 15.6	> 15.6	5.04 (≈ 9.71 µM)
O=C(Nc1ccc(-c2cn3c(n2)SCC3)cc1)C1CCCC1	0	9.4 (≈ 30 µM)	0	> 9.4	> 9.4	> 9.4	0.304 (≈ 0.97 µM)
CCN(CC)CCSc1ccc(-c2sc(-c3ccc(F)cc3)nc2C)nn1	0	0.5 (≈ 1.24 µM)	6.7	> 12.1	0.314 (≈ 0.78 µM)	3.25 (≈ 8.09 µM)	3.82 (≈ 9.49 µM)
CC(Sc1ccc2nnc(CCNC(=O)c3ccccc3)n2n1)c1ccccc1 (stereo not given)	66.7	3.16 (≈ 7.83 µM)	0	> 12.1	3.3 (≈ 8.17 µM)	5.24 (≈ 13 µM)	0.392 (≈ 0.971 µM)
